A short description of series [1]: (§1) Metabolic stability in human liver microsomes assessed as compound remaining after 10 mins. It is filed as ADME. The settings on record: liver microsomes, read-out: Stability. The essentials:
(§2)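 Compound was incubated with human, mouse or rat liver microsomal preparations. Stability is the percent of compound remaining after 10 min.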
A general note: Liver microsomes are vesicles of endoplasmic reticulum, rich in cytochrome P450 enzymes.

Series [2] deals with Mus musculus. In words: Inhibition of CSF-1-induced c-fos gene expression in mouse spleen at 20 mg/kg, po after 6 hrs. The series is classed as functional. A digest of the protocol: (§3)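 In the mouse pharmacodynamic model, compound was given orally. Spleen c-fos mRNA induced by an iv injection of CSF-1 was measured 6 or 8 h after dosing.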
Series [3] can be described thus: Metabolic stability in rat liver microsomes assessed as compound remaining after 10 mins. The series is classed as ADME. The settings on record: read-out: Stability. A digest of the protocol: as §2
Series [4] addresses Mast/stem cell growth factor receptor Kit (Homo sapiens, UniProt P10721). Put plainly: Inhibition of KIT (unknown origin).
The target of series [5] is T1, Macrophage colony-stimulating factor 1 receptor (Mus musculus, UniProt P09581).
T1 sequence (P09581 whole entry): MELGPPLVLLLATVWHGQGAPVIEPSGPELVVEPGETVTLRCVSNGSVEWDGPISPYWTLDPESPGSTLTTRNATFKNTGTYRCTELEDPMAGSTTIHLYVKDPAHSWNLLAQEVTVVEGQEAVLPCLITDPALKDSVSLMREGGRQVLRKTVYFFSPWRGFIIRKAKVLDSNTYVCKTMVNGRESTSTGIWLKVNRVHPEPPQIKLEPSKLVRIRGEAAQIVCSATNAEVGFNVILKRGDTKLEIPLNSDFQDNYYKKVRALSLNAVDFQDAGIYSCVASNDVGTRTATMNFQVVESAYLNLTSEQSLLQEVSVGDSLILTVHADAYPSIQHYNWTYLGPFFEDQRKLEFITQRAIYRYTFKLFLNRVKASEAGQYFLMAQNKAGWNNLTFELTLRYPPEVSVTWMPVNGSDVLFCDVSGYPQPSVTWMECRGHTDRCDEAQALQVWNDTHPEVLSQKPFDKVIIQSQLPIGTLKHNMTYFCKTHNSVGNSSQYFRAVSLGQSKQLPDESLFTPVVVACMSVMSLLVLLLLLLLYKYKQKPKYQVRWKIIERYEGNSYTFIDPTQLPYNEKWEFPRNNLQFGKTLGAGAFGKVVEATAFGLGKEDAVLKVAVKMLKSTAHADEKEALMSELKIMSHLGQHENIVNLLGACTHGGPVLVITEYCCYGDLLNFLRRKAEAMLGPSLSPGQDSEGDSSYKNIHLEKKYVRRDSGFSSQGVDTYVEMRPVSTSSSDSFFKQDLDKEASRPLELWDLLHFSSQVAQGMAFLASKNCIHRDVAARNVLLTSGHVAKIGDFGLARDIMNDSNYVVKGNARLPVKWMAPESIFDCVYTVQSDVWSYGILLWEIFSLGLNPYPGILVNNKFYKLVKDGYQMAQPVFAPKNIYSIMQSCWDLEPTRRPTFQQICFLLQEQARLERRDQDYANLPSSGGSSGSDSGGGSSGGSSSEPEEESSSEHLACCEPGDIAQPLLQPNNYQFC
In words: Inhibition of FMS in mouse BMDM cells. The series is classed as cell-based.

Series [6] has as its system Mus musculus. In words: Inhibition of CSF-1-induced c-fos gene expression in mouse spleen at 30 mg/kg, po after 6 hrs. The series is classed as functional. The essentials: as §3
A short description of series [7]: Metabolic stability in mouse liver microsomes assessed as compound remaining after 10 mins. The series is classed as ADME, Microsome. The note with it: liver microsomes, read-out: Stability. The essentials: as §2
The test system of series [8] is Rattus norvegicus. In words: Antiinflammatory activity in chronic phase of po dosed Lewis rat arthritis model assessed as inhibition of SCW-induced ankle swelling administered as bid for 14 days. The series is classed as functional, organism-based. The essentials: (§4)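 Female Lewis rats (80–100 g) received streptococcal cell wall material ip on day 0. On day 5, rats with a distinct acute-phase joint swelling response were randomized (n = 7/group). Vehicle, 10 or 40 mg/kg was given orally bid from day 10 (start of chronic phase) for 14 days. Ankle and paw swelling were followed.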

For series [9], the system named is Mus musculus. In words: Inhibition of CSF-1-induced c-fos gene expression in mouse spleen at 40 mg/kg, po after 6 hrs. It is filed as functional. The essentials:
as §3

Series [10] deals with Rattus norvegicus. Put plainly: Antiinflammatory activity in chronic phase of Lewis rat arthritis model assessed as inhibition of SCW-induced ankle swelling at 10 to 40 mg/kg, po bid administered for 14 days. The series is classed as functional, organism-based. The essentials: as §4
Series [11] deals with Rattus norvegicus. In words: Toxicity in Sprague-Dawley rat at 40 mg/kg, po bid after 4.5 days. The series is classed as organism-based. Further details: dose 40 mg/kg, route oral. The note with it: in vivo, 108 h. The essentials: (§5)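 Female Sprague–Dawley rats (150–200 g) were dosed orally bid for 4 days with vehicle (n = 4) or 10–40 mg/kg (n = 3), as a solution at 6 ml/kg in 20% HPβCD. A final dose was given on day 5 and rats were sacrificed 2 h later. Plasma drug level, body weight versus vehicle controls and blood reticulocytes were assessed.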

Series [12] can be described thus: Plasma concentration in Sprague-Dawley rat at 40 mg/kg, po bid administered for 5 days measured 2 hrs post last dose. Further details: dose 40 mg/kg, route oral. It is filed as ADME, organism-based. The essentials:
as §5

For series [13], the system named is Rattus norvegicus. Put plainly: Toxicity in Sprague-Dawley rat assessed as body weight loss at 40 mg/kg, po bid after 4.5 days relative to vehicle-treated control. Further details: dose 40 mg/kg, route oral. The note with it: in vivo, 108 h. It is filed as organism-based. The essentials: as §5
Series [14] concerns Rattus norvegicus. In words: Toxicity in Sprague-Dawley rat assessed as blood reticulocyte level at 40 mg/kg, po bid after 4.5 days. The series is classed as organism-based. The settings on record: in vivo, 108 h. Also noted: dose 40 mg/kg, route oral. The essentials: as §5
Series [15] is described as follows: Plasma concentration in Sprague-Dawley rat at 10 mg/kg, po bid administered for 5 days measured 2 hrs post last dose. The series is classed as ADME, organism-based. Further details: dose 10 mg/kg, route oral. A digest of the protocol:
as §5

The nature of series [16]: Tmax in Sprague-Dawley rat at 5 mg/kg, po. The series is classed as ADME, organism-based. Also noted: dose 5 mg/kg, route oral. The settings on record: in vivo.
Series [17] can be described thus: Volume of distribution in Sprague-Dawley rat at 1 mg/kg, iv. It is filed as ADME, organism-based. Also noted: dose 1 mg/kg, route intravenous. The note with it: in vivo.
Series [18] is described as follows: Systemic clearance in Sprague-Dawley rat at 1 mg/kg, iv. It is filed as ADME, organism-based. Further details: dose 1 mg/kg, route intravenous. The note with it: in vivo.
Series [19] in a line: Cmax in Sprague-Dawley rat at 5 mg/kg, po. The note with it: in vivo. It is filed as ADME, organism-based. Also noted: dose 5 mg/kg, route oral.
Series [20] is described as follows: AUC in Sprague-Dawley rat at 5 mg/kg, po. The series is classed as ADME, organism-based. Further details: dose 5 mg/kg, route oral. The note with it: plasma.
Series [21] is described as follows: Terminal half life in Sprague-Dawley rat at 5 mg/kg, po. It is filed as ADME, organism-based. The note with it: in vivo, read-out: beta t1/2 (converted). Further details: dose 5 mg/kg, route oral.
Series [22] is described as follows: Oral bioavailability in Sprague-Dawley rat at 5 mg/kg. The series is classed as ADME, organism-based. The settings on record: in vivo.
For another series, the system named is Liver microsome. Described as §1. It is filed as ADME. The settings on record: microsomes, 10 min. The essentials: as §2

Experimental findings from ChEMBL document CHEMBL3085648, “Enhancement of kinase selectivity in a potent class of arylamide FMS inhibitors” (Bioorg Med Chem Lett, 2013) are described below.

Active and inactive are the calls of the source. The rule behind the calls is not given here.

Sequence of Mast/stem cell growth factor receptor Kit (P10721 whole entry): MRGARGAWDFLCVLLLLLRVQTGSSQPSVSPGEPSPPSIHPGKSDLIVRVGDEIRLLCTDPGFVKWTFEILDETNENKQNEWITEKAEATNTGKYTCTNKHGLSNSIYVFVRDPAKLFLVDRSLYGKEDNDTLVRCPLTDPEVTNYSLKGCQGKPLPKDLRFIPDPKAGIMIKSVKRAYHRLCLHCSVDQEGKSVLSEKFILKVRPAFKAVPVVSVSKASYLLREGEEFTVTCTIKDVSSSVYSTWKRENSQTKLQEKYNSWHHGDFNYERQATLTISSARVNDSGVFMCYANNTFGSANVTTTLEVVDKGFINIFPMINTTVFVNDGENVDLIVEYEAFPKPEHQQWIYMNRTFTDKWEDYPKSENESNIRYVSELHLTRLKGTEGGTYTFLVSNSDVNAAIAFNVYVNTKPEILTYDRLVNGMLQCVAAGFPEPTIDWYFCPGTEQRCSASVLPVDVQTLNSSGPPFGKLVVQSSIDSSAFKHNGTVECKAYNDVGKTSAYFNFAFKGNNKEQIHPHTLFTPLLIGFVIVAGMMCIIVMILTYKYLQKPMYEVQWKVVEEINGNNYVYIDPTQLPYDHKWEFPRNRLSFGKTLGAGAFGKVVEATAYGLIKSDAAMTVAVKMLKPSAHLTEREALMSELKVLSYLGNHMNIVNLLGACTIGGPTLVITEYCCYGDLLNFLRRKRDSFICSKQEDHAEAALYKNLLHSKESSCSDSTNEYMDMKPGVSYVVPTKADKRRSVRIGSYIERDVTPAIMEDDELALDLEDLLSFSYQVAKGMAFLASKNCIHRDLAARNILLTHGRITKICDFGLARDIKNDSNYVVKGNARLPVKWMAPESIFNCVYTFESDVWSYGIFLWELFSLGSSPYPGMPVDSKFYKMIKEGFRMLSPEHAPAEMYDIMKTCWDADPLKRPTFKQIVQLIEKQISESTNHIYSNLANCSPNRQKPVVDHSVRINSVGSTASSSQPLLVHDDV

The term inhibition in vivo denotes how much of the control response was suppressed. Low values mean little suppression, high ones strong suppression. By IC50 is commonly meant the midpoint of a concentration-inhibition curve. A low value points to greater potency. Regarding `COCCNCC(C)(C)c1ccc(NC(=O)c2nc(C#N)c[nH]2)c(C2=CCC(C)(C)CC2)c1`, the figures for the remaining at 10 min in series [1] and in series [3] were 35% and 39%, respectively. For the same compound, the inhibition in vivo at 20 mg/kg in the series on Mus musculus [2] amounted to 0%. The compound further displayed a concentration for half-maximal inhibition (IC50) in series [4] of 110 nM.

For the compound `CC1(C)CC=C(c2cc(C(C)(C)NCCN3CCOCC3)ccc2NC(=O)c2nc(C#N)c[nH]2)CC1`, the remaining at 10 min in series [1] came to 82%; in series [7] it was 62%; in [3] it was 90%. Besides, the half-inhibitory concentration (IC50) in series [5] is 5.8 nM; in [4], 92 nM. For the same compound, testing at 30 mg/kg with Mus musculus [6] gave an inhibition in vivo of 14%.

Regarding `CC1(C)CC=C(c2cc(C(C)(C)N3CCS(=O)(=O)CC3)ccc2NC(=O)c2nc(C#N)c[nH]2)CC1`, the figures for the remaining at 10 min in series [1], in [7] and in series [3] were 112%, 84% and 98%, respectively. Moreover, the inhibition in vivo at 30 mg/kg in the series on Mus musculus [6] came to 8%. In series [4], the concentration for half-maximal inhibition (IC50) is 250 nM.

Consider `CC1(C)CC=C(c2cc(C(C)(C)N3CCN(CCO)CC3)ccc2NC(=O)c2ncc(C#N)[nH]2)CC1`, for which the Activity result with Rattus norvegicus [8] was “Dose-dependent effect”. The compound also registered an inhibition in vivo at 40 mg/kg in the series on Mus musculus [9] of 78%. Also, the result with Rattus norvegicus [10] was Active.

Consider `CC1(C)CC=C(c2cc(C(C)(C)N3CCN(CCO)CC3)ccc2NC(=O)c2nc(C#N)c[nH]2)CC1`, for which the remaining at 10 min is 110% in series [1], 98% in [7] and 63% in series [3]. Also, the Activity result in the series with Rattus norvegicus [11], in the series with Rattus norvegicus [13] and with Rattus norvegicus [14] was “Non-toxic” each time. Besides, the concentration at 2 h in series [12] was 5.16 µM; in [15], 680 nM.

By Tmax is commonly meant the time at which the peak concentration occurs. The Vd is a proportionality between amount in the body and measured concentration, not a real space. A higher Vd goes with wide distribution into tissue. For orientation: clearance means the volume of plasma or blood freed of the substance per unit of time. Low readings indicate inefficient removal, high ones efficient removal. In general, Cmax refers to the highest concentration seen after dosing. As usually defined, the AUC is the area under the concentration-time curve, a measure of exposure. One may read the bioavailability as dose-corrected exposure relative to a reference, in per cent. Low readings indicate poor availability, high ones good availability. Consider `CC1(C)CC=C(c2cc(C(C)(C)N3CCN(CCO)CC3)ccc2NC(=O)c2nc(C#N)c[nH]2)CC1.Cl`, for which, in [16], the time to peak (Tmax) stood at 2.8 h. This compound displayed a volume of distribution (Vd) in series [17] of 7.6 L/kg. In series [18], this compound came in with a clearance of 34 mL/min/kg. The compound also registered a maximum concentration (Cmax) in [19] of 210 nM. In series [20], the AUC was determined as 690 ng·h/mL. In addition, the half-life in series [21] was 390 min. The same compound gave a bioavailability in series [22] of 31%.

As to `CC(=O)N1CCN(C(C)(C)c2ccc(NC(=O)c3nc(C#N)c[nH]3)c(C3=CCC(C)(C)CC3)c2)CC1`, the Stability entry with Liver microsome is “ND(Insoluble)”. The same compound showed a concentration for half-maximal inhibition (IC50) in series [4] of 40 nM.
